ChEMBL document CHEMBL5724801, “EUbOPEN Chemogenomics Library - Multiplex” (2024)
“And” between values parts separate entries of the source, which are not always exact repeats. Equal values may be shown once.

Test system: HEK-293T
Experiment: Multiplex assay against HEK293T
Assay type: toxicity, cell-based
Settings: human
In short: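 Compound was added to live cells that had been stained at seeding with Hoechst33342, BioTracker Green Microtubule Cytoskeleton Dye, MitoTracker Red and Annexin V Alexa Fluor 680, and imaging followed on a CQ1 microscope at 37°C and 5% CO2. CellPathfinder machine-learning gating divided cells into Hoechst high-intensity objects or normal cells, normal cells into healthy, pyknosed or fragmented nuclei, and pyknosed cells into mitotic or apoptotic. Tubulin, mitochondrial-mass and membrane-permeability phenotypes are per cents of healthy-nucleus cells.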

[1] = 12 h, 1 µM, compound concentration 1 uM
[2] = 12 h, 10 µM, compound concentration 10 uM
[3] = 24 h, 1 µM, compound concentration 1 uM
[4] = 24 h, 10 µM, compound concentration 10 uM
[5] = 48 h, 1 µM, compound concentration 1 uM
[6] = 48 h, 10 µM, compound concentration 10 uM

## CN1C[C@H](C(=O)N[C@]2(C)O[C@@]3(O)[C@@H]4CCCN4C(=O)[C@H](Cc4ccccc4)N3C2=O)C[C@@H]2c3cccc4[nH]cc(c34)C[C@H]21.CS(=O)(=O)O [DIHYDROERGOTAMINE MESYLATE]
[1]
  Population Apoptotic (%): 38% and 46%
  Population Fragmented Nuclei (%): 6% and 3%
  Population Healthy Nuclei (%): 84% and 81%
  Population Hoechst High Intensity Objects (%): 5%
  Population Membrane Permeable-Phenotype (%): 0%
  Population Mitochondria Different-Phenotype (%): 41% and 65%
  Population Mitotic Cells (%): 61% and 53%
  Population Normal (%): 94%
  Population Pyknosed Nuclei (%): 8% and 14%
  Population Tubulin-Different-Phenotype (%): 26% and 17%
  Total Cell Count: 418 and 285
[2]
  Population Apoptotic (%): 31% and 53%
  Population Fragmented Nuclei (%): 7% and 5%
  Population Healthy Nuclei (%): 76% and 80%
  Population Hoechst High Intensity Objects (%): 9% and 11%
  Population Membrane Permeable-Phenotype (%): 0%
  Population Mitochondria Different-Phenotype (%): 48% and 61%
  Population Mitotic Cells (%): 68% and 46%
  Population Normal (%): 90% and 88%
  Population Pyknosed Nuclei (%): 15% and 13%
  Population Tubulin-Different-Phenotype (%): 29% and 23%
  Total Cell Count: 403 and 435
[3]
  Population Apoptotic (%): 28% and 51%
  Population Fragmented Nuclei (%): 9% and 7%
  Population Healthy Nuclei (%): 80% and 84%
  Population Hoechst High Intensity Objects (%): 4% and 3%
  Population Membrane Permeable-Phenotype (%): 0%
  Population Mitochondria Different-Phenotype (%): 28% and 41%
  Population Mitotic Cells (%): 71% and 48%
  Population Normal (%): 95% and 96%
  Population Pyknosed Nuclei (%): 9% and 8%
  Population Tubulin-Different-Phenotype (%): 20% and 12%
  Total Cell Count: 621 and 341
[4]
  Population Apoptotic (%): 27% and 32%
  Population Fragmented Nuclei (%): 10% and 9%
  Population Healthy Nuclei (%): 76% and 84%
  Population Hoechst High Intensity Objects (%): 5% and 6%
  Population Membrane Permeable-Phenotype (%): 0%
  Population Mitochondria Different-Phenotype (%): 33% and 39%
  Population Mitotic Cells (%): 72% and 67%
  Population Normal (%): 94% and 93%
  Population Pyknosed Nuclei (%): 13% and 6%
  Population Tubulin-Different-Phenotype (%): 26% and 16%
  Total Cell Count: 480 and 567
[5]
  Population Apoptotic (%): 29% and 28%
  Population Fragmented Nuclei (%): 14% and 12%
  Population Healthy Nuclei (%): 78% and 82%
  Population Hoechst High Intensity Objects (%): 2%
  Population Membrane Permeable-Phenotype (%): 1% and 0%
  Population Mitochondria Different-Phenotype (%): 17% and 23%
  Population Mitotic Cells (%): 70% and 71%
  Population Normal (%): 97%
  Population Pyknosed Nuclei (%): 6% and 5%
  Population Tubulin-Different-Phenotype (%): 11% and 9%
  Total Cell Count: 1011 and 524
[6]
  Population Apoptotic (%): 22% and 31%
  Population Fragmented Nuclei (%): 15%
  Population Healthy Nuclei (%): 76% and 77%
  Population Hoechst High Intensity Objects (%): 2% and 1%
  Population Membrane Permeable-Phenotype (%): 0%
  Population Mitochondria Different-Phenotype (%): 20% and 21%
  Population Mitotic Cells (%): 77% and 68%
  Population Normal (%): 97% and 98%
  Population Pyknosed Nuclei (%): 7% and 6%
  Population Tubulin-Different-Phenotype (%): 12% and 11%
  Total Cell Count: 778 and 793

## O=C(Nc1cc(-c2ccccc2)nn1-c1ccccc1F)c1ccc([N+](=O)[O-])cc1
[1]
  Population Apoptotic (%): 33% and 37%
  Population Fragmented Nuclei (%): 7% and 6%
  Population Healthy Nuclei (%): 78% and 83%
  Population Hoechst High Intensity Objects (%): 9% and 6%
  Population Membrane Permeable-Phenotype (%): 0%
  Population Mitochondria Different-Phenotype (%): 31% and 48%
  Population Mitotic Cells (%): 66% and 62%
  Population Normal (%): 90% and 94%
  Population Pyknosed Nuclei (%): 13% and 9%
  Population Tubulin-Different-Phenotype (%): 19%
  Total Cell Count: 402 and 417
[2]
  Population Apoptotic (%): 37% and 44%
  Population Fragmented Nuclei (%): 10% and 6%
  Population Healthy Nuclei (%): 71% and 73%
  Population Hoechst High Intensity Objects (%): 5% and 6%
  Population Membrane Permeable-Phenotype (%): 0%
  Population Mitochondria Different-Phenotype (%): 41% and 65%
  Population Mitotic Cells (%): 62% and 55%
  Population Normal (%): 94% and 93%
  Population Pyknosed Nuclei (%): 17% and 20%
  Population Tubulin-Different-Phenotype (%): 40% and 45%
  Total Cell Count: 342 and 367
[3]
  Population Apoptotic (%): 33% and 35%
  Population Fragmented Nuclei (%): 8% and 12%
  Population Healthy Nuclei (%): 78%
  Population Hoechst High Intensity Objects (%): 4%
  Population Membrane Permeable-Phenotype (%): 0% and 1%
  Population Mitochondria Different-Phenotype (%): 21% and 31%
  Population Mitotic Cells (%): 66% and 64%
  Population Normal (%): 95%
  Population Pyknosed Nuclei (%): 12% and 8%
  Population Tubulin-Different-Phenotype (%): 17% and 16%
  Total Cell Count: 481 and 530
[4]
  Population Apoptotic (%): 15% and 22%
  Population Fragmented Nuclei (%): 9% and 7%
  Population Healthy Nuclei (%): 77% and 83%
  Population Hoechst High Intensity Objects (%): 2% and 3%
  Population Membrane Permeable-Phenotype (%): 0%
  Population Mitochondria Different-Phenotype (%): 35% and 47%
  Population Mitotic Cells (%): 84% and 77%
  Population Normal (%): 97% and 96%
  Population Pyknosed Nuclei (%): 13% and 8%
  Population Tubulin-Different-Phenotype (%): 35% and 33%
  Total Cell Count: 434 and 482
[5]
  Population Apoptotic (%): 17% and 33%
  Population Fragmented Nuclei (%): 13% and 17%
  Population Healthy Nuclei (%): 79% and 74%
  Population Hoechst High Intensity Objects (%): 3% and 2%
  Population Membrane Permeable-Phenotype (%): 2%
  Population Mitochondria Different-Phenotype (%): 14% and 15%
  Population Mitotic Cells (%): 82% and 66%
  Population Normal (%): 96% and 97%
  Population Pyknosed Nuclei (%): 7%
  Population Tubulin-Different-Phenotype (%): 9% and 11%
  Total Cell Count: 893 and 799
[6]
  Population Apoptotic (%): 22% and 20%
  Population Fragmented Nuclei (%): 12% and 15%
  Population Healthy Nuclei (%): 77%
  Population Hoechst High Intensity Objects (%): 2% and 3%
  Population Membrane Permeable-Phenotype (%): 2% and 1%
  Population Mitochondria Different-Phenotype (%): 19% and 27%
  Population Mitotic Cells (%): 77% and 79%
  Population Normal (%): 97% and 96%
  Population Pyknosed Nuclei (%): 9% and 6%
  Population Tubulin-Different-Phenotype (%): 23% and 26%
  Total Cell Count: 671 and 666
